Columns and labels:
MCF7 = assay: Cytotoxicity against human MCF7 cells after 48 hrs by SRB assay; assay type: functional, cell-based; settings: MCF7, 48 h
Outline: (§1)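 Cells seeded at 10⁴ per well and allowed to attach for 24 h, then exposed to compounds at 0, 1, 2.5 and 10 (four levels), triplicate wells per dose, for 48 h at 37 C in 5% CO₂. Cells were then fixed, washed and stained with sulforhodamine B. Excess dye was removed with acetic acid, and bound dye was recovered in Tris EDTA buffer. Results are given as IC₅₀.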

MDA-MB-231 = assay: Cytotoxicity against human MDA-MB-231 cells after 48 hrs by SRB assay; assay type: functional, cell-based; settings: MDA-MB-231, 48 h; outline: as §1

Compound | IC50 (MCF7) [nM] | IC50 (MDA-MB-231) [nM]
O=C1NC(=O)C(=Cc2c(-c3ccc(O)cc3)[nH]c3ccccc23)C(=O)N1 | 41.8 | –
Oc1ccc(-c2cc3ccccc3[nH]2)cc1 | 71.8 | –
O=Cc1c(-c2ccc(O)cc2)[nH]c2ccccc12 | 9 | 42.2
CC(=O)N/N=C/c1c(-c2ccc(O)cc2)[nH]c2ccccc12 | 32.3 | –
O=C(N/N=C/c1c(-c2ccc(O)cc2)[nH]c2ccccc12)c1ccccc1 | 18.7 | 28.2
Nc1ccccc1C(=O)N/N=C/c1c(-c2ccc(O)cc2)[nH]c2ccccc12 | 17.9 | 29.7
Nc1ccc(C(=O)N/N=C/c2c(-c3ccc(O)cc3)[nH]c3ccccc23)cc1 | 3.7 | 37.8
O=C(N/N=C/c1c(-c2ccc(O)cc2)[nH]c2ccccc12)c1ccc([N+](=O)[O-])cc1 | 1.6 | 32.5
O=C(N/N=C/c1c(-c2ccc(O)cc2)[nH]c2ccccc12)c1ccc(Cl)cc1 | 3.8 | 37.2
CN/N=C/c1c(-c2ccc(O)cc2)[nH]c2ccccc12 | 17.7 | 47.5
Oc1ccc(-c2[nH]c3ccccc3c2/C=N/Nc2ccccc2)cc1 | 6.7 | 25.1
Oc1ccc(-c2[nH]c3ccccc3c2/C=N/Nc2ccccc2Cl)cc1 | 5.7 | 31.6
NC(=S)N/N=C/c1c(-c2ccc(O)cc2)[nH]c2ccccc12 | 32 | –
O/N=C/c1c(-c2ccc(O)cc2)[nH]c2ccccc12 | 27.6 | –
O=C1NC(=S)NC(=O)C1=Cc1c(-c2ccc(O)cc2)[nH]c2ccccc12 | 55.1 | –
N#CC(C#N)=Cc1c(-c2ccc(O)cc2)[nH]c2ccccc12 | 87.7 | –
Oc1ccc(-c2[nH]c3ccccc3c2-c2nc3ccccc3[nH]2)cc1 | 23.5 | –
Oc1ccc(-c2[nH]c3ccccc3c2-c2nc3ccccc3o2)cc1 | 17.5 | 15.3
Oc1ccc(-c2[nH]c3ccccc3c2-c2ncc[nH]2)cc1 | 28.4 | –
COC(=O)Oc1ccc(-c2cc3ccccc3[nH]2)cc1 | 93.6 | –
COC(=O)COc1ccc(-c2cc3ccccc3[nH]2)cc1 | 35 | –
CCOC(=O)COc1ccc(-c2cc3ccccc3[nH]2)cc1 | 102 | –

Compound | IC50 (MCF7) [nM] | IC50 (MDA-MB-231) [nM]
NC(=O)COc1ccc(-c2cc3ccccc3[nH]2)cc1 | 37.6 | –
O=C(COc1ccc(-c2cc3ccccc3[nH]2)cc1)NCCO | 96.8 | –
O=C(COc1ccc(-c2cc3ccccc3[nH]2)cc1)Nc1ccncc1 | 21.1 | –
O=C(COc1ccc(-c2cc3ccccc3[nH]2)cc1)Nc1cnccn1 | 36.3 | –
O=C(COc1ccc(-c2cc3ccccc3[nH]2)cc1)N(CCO)CCO | 27.5 | –
CN(C)C(=O)COc1ccc(-c2cc3ccccc3[nH]2)cc1 | 34.3 | –
O=C(COc1ccc(-c2cc3ccccc3[nH]2)cc1)N1CCCC1 | 14.8 | 42.2
NNC(=O)COc1ccc(-c2cc3ccccc3[nH]2)cc1 | 20 | –
O=C(COc1ccc(-c2cc3ccccc3[nH]2)cc1)NNc1ccccc1 | 28 | –
CC(=O)NNC(=O)COc1ccc(-c2cc3ccccc3[nH]2)cc1 | 92.9 | –
NC(=S)NNC(=O)COc1ccc(-c2cc3ccccc3[nH]2)cc1 | 44.7 | –
NS(=O)(=O)c1ccc(NC(=O)COc2ccc(-c3cc4ccccc4[nH]3)cc2)cc1 | 24.2 | –
Cc1cc(NS(=O)(=O)c2ccc(NC(=O)COc3ccc(-c4cc5ccccc5[nH]4)cc3)cc2)no1 | 17.5 | 9.56
O=C(COc1ccc(-c2cc3ccccc3[nH]2)cc1)Nc1ccc(S(=O)(=O)Nc2nccs2)cc1 | 7.4 | 29
Cc1cc(C)n(C(=O)COc2ccc(-c3cc4ccccc4[nH]3)cc2)n1 | 43.2 | –
Cc1cc(-c2ccccc2)nn1C(=O)COc1ccc(-c2cc3ccccc3[nH]2)cc1 | 48.9 | –
CC1=NN(C(=O)COc2ccc(-c3cc4ccccc4[nH]3)cc2)C(=O)C1 | 31.8 | –
c1ccc(-c2nnc(COc3ccc(-c4cc5ccccc5[nH]4)cc3)o2)cc1 | 13.7 | 18.3
Nc1ccc(-c2nnc(COc3ccc(-c4cc5ccccc5[nH]4)cc3)o2)cc1 | 48 | –
Nc1ccccc1-c1nnc(COc2ccc(-c3cc4ccccc4[nH]3)cc2)o1 | 26 | –
Oc1ccccc1-c1nnc(COc2ccc(-c3cc4ccccc4[nH]3)cc2)o1 | 39 | –
COc1ccc2nc(-c3nnc(COc4ccc(-c5cc6ccccc6[nH]5)cc4)o3)ccc2c1 | 22.1 | –
